Here are results for 38 compounds from ChEMBL document CHEMBL1145019, “The power of visual imagery in drug design. Isopavines as a new class of morphinomimetics and their human opioid receptor binding activity” (J Med Chem, 2003).

Active and inactive are the calls of the source. No cut-off for these calls is given here.

Test [1] concerns the target Delta-type opioid receptor (Homo sapiens, UniProt P41143). The test is described as follows: In vitro binding affinity against cloned human Opioid receptor delta 1 expressed in HEK 293S cells. In kind it is cell-based, HEK293. In short, it runs like this: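 Compounds tested at 5 or 10 concentrations in duplicate, in 50 mM Tris, 3 mM MgCl2, 1 mg/mL BSA, pH 7.4. Bound radioactivity measured at equilibrium by filtration. Nonspecific binding defined with 10 µM naloxone. IC50 from a two-parameter logistic fit.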

In test [2] the target is Kappa-type opioid receptor (Homo sapiens, UniProt P41145). Description: biochemical. The test is classed as cell-based, HEK293.
In test [3] the target is T1, Mu-type opioid receptor (Homo sapiens, UniProt P35372). Description: biochemical. The test is classed as cell-based, HEK293.
The target of test [4] is T1, Mu-type opioid receptor. Description: Tested for effective concentration against cloned human Opioid receptor mu 1. The essentials: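 GTP[γ]35S binding using HEK-293S membranes expressing hμ (0.2 pmol/mg protein). Filtration after 1 h. Stimulated binding defined with 30 µM DAMGO. EC50 from a three-parameter logistic fit.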
The nature of test [5]: Selectivity of mu IC50 to that of delta IC50 was calculated; NA means Insufficient binding potency. In short, it runs like this: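 Ratio = delta IC50 / mu IC50, from radioligand displacement on HEK-293S P2 membranes expressing human receptors. […] Tris 50 mM, MgCl2 3 mM, BSA 1 mg/mL, pH 7.4. Filtration at equilibrium; 10 µM naloxone defined nonspecific binding. IC50 from logistic fits.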

T1 sequence (P35372 whole entry): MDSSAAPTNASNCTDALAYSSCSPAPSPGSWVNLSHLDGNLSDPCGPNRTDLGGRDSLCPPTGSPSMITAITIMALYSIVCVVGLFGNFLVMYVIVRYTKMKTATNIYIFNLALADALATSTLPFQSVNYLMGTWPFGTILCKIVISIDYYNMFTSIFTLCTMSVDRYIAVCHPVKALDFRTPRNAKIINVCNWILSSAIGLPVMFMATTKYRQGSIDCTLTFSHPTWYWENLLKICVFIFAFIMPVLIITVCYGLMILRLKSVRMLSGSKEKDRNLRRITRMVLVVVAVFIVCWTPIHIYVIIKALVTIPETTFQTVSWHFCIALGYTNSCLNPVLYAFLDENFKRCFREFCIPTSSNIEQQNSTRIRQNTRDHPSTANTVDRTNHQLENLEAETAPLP
Sequence of Kappa-type opioid receptor (P41145 whole entry): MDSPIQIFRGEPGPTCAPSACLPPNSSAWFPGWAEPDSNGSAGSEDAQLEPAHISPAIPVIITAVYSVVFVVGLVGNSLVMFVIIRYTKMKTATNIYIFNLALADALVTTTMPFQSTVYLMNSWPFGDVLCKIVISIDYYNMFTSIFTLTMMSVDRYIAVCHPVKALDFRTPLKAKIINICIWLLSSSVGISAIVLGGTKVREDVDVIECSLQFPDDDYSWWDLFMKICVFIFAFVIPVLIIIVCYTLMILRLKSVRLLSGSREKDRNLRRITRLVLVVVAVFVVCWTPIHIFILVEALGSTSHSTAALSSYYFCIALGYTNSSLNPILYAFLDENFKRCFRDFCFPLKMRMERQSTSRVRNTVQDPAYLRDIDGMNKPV
Sequence of Delta-type opioid receptor (P41143 whole entry): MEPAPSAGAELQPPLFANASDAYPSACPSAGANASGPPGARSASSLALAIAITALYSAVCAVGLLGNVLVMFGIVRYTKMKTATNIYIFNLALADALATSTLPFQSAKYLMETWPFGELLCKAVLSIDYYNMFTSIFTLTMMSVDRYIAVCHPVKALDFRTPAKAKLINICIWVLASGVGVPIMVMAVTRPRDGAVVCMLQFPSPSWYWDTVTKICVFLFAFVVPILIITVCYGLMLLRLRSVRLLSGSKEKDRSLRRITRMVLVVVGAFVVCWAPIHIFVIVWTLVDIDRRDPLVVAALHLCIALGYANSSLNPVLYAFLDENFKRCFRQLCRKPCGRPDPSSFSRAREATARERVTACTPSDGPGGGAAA

Take `C[C@@H]1[C@H]2c3ccccc3C[C@@H](c3ccccc32)N1C`: the IC50 (usually the concentration at which inhibition is half-maximal) in test [1] was above 10000 nM; in test [2], above 75000 nM; against Mu-type opioid receptor [3] it was 230 nM.

As to `C[C@@H]1[C@H]2c3ccccc3C[C@@H](c3ccccc32)N1Cc1ccccc1`, the half-inhibitory concentration (IC50) is above 8800 nM in test [1], above 5800 nM in test [2] and above 10000 nM at Mu-type opioid receptor [3].

For the compound `C[C@@H]1[C@H]2c3cc(Br)ccc3C[C@@H](c3ccc(Br)cc32)N1CC1CC1`, the IC50 in test [1] is above 10000 nM; in test [2] it was above 4900 nM; against Mu-type opioid receptor [3], 2050 nM.

`Brc1ccc(CNc2ccc3c(c2)[C@H]2c4cc(NCc5ccc(Br)cc5)ccc4[C@H](C3)N3CCC[C@@H]23)cc1`: the IC50 in test [1] came out at 5300 nM; in test [2] it was 7000 nM; against Mu-type opioid receptor [3], 120 nM.

In the case of `C=CCN1[C@H](C)[C@H]2c3ccccc3C[C@H]1c1ccccc12`, the figures for the IC50 (in test [1]; in test [2]; against Mu-type opioid receptor [3]) were above 9700 nM, above 4000 nM and 2000 nM, respectively.

With `Brc1ccc2c(c1)[C@H]1c3cc(Br)ccc3[C@H](C2)N2CCC[C@@H]12`, the half-maximal inhibitory concentration (IC50) in test [1] was found to be 5020 nM; in test [2], 7400 nM; against Mu-type opioid receptor [3] it was 500 nM.

As for `C[C@@H]1[C@H]2c3cc(NCc4ccccc4)ccc3C[C@@H](c3ccc(NCc4ccccc4)cc32)N1C`, the IC50 in test [1] was found to be 120 nM; in test [2], 640 nM; on Mu-type opioid receptor [3] it was 8 nM. The EC50 (as a rule, the concentration at which the effect is half-maximal) on Mu-type opioid receptor [4] was 4300 nM.

Take `CN1CC[C@]23CCCC[C@H]2[C@H]1Cc1ccc(O)cc13` [LEVORPHANOL]: the IC50 in test [1] was 5.1 nM; in test [2], 4 nM.

In the case of `C[C@@H]1[C@H]2c3cc(Nc4ccccc4)ccc3C[C@@H](c3ccc(Nc4ccccc4)cc32)N1CC1CC1`, the IC50 was 890 nM in test [1], 1200 nM in test [2] and 82 nM against Mu-type opioid receptor [3].

With `CC(=O)Oc1ccc2c(c1)[C@H]1c3cc(OC(C)=O)ccc3[C@H](C2)N(C)[C@@H]1C`, the IC50 was above 4700 nM in test [1], above 9500 nM in test [2] and 200 nM at Mu-type opioid receptor [3].

Regarding `COc1ccc2c(c1)[C@H]1c3cc(OC)ccc3[C@H](C2)N2CCC[C@@H]12`, the half-inhibitory concentration (IC50) is 4040 nM in test [1], above 10000 nM in test [2] and 160 nM at Mu-type opioid receptor [3].

Consider `C[C@@H]1[C@H]2c3cc(N4CCN(C)CC4)ccc3C[C@@H](c3ccc(N4CCN(C)CC4)cc32)N1CC1CC1`, for which the IC50 worked out at 2040 nM in test [1], 1600 nM in test [2] and 690 nM at Mu-type opioid receptor [3].

On to `COc1ccc2c(c1)[C@H]1c3cc(OC)ccc3[C@H](C2)N(CC2CC2)[C@@H]1C`, for which the IC50 in test [1] turned out to be 6630 nM; in test [2], 5330 nM; on Mu-type opioid receptor [3], 1030 nM.

In the case of `CC(C)C[C@H]1[C@H]2c3ccccc3C[C@H](c3ccccc32)N1C`, the IC50 was above 8700 nM in test [1], 2970 nM in test [2] and 1010 nM on Mu-type opioid receptor [3].

As to `CN1[C@@H]2Cc3ccccc3[C@@H](c3ccccc32)[C@@H]1CCCO`, the IC50 was above 10000 nM in test [1], above 10000 nM in test [2] and 1150 nM on Mu-type opioid receptor [3].

Consider `CC(=O)Oc1ccc2c(c1)[C@H]1c3cc(OC(C)=O)ccc3[C@H](C2)N(CC2CC2)[C@@H]1C`, for which the figures for the IC50 (in test [1]; in test [2]; against Mu-type opioid receptor [3]) were 3300 nM, 2020 nM and 44 nM, respectively.

Turning to `C[C@H]1N[C@@H]2Cc3ccccc3[C@H]1c1ccccc12`, the half-maximal inhibitory concentration (IC50) was above 10000 nM in test [1], above 10000 nM in test [2] and 650 nM on Mu-type opioid receptor [3].

As to `COc1cc2c(cc1OC)[C@H]1c3cc(OC)c(OC)cc3[C@H](C2)N(CC2CC2)[C@@H]1C`, the IC50 (in test [1]; in test [2]; on Mu-type opioid receptor [3]) was above 10000 nM throughout. In addition, the NA result in test [5] is “inactive”.

Regarding `C[C@@H]1[C@H]2c3cc(NCc4ccccc4)ccc3C[C@@H](c3ccc(NCc4ccccc4)cc32)N1CC1CC1`, the IC50 in test [1] was 49 nM; in test [2], 31 nM; against Mu-type opioid receptor [3], 7 nM.

Take `CC(C)[C@H]1[C@H]2c3ccccc3C[C@H](c3ccccc32)N1C`: the IC50 in test [1] was above 10000 nM; in test [2] it was 3410 nM; against Mu-type opioid receptor [3], 695 nM.

With `C[C@@H]1[C@H]2c3cc(O)ccc3C[C@@H](c3ccc(O)cc32)N1C`, the results for the IC50 (in test [1]; in test [2]; against Mu-type opioid receptor [3]) were 1300 nM, 961 nM and 16 nM, respectively.

For `CN1[C@@H]2Cc3ccccc3[C@@H](c3ccccc32)[C@@H]1Cc1ccccc1`, the half-maximal inhibitory concentration (IC50) in test [1] was 3440 nM; in test [2], 1710 nM; on Mu-type opioid receptor [3], 1050 nM.

As to `C[C@@H]1[C@H]2c3cc(Br)ccc3C[C@@H](c3ccc(Br)cc32)N1C`, the IC50 in test [1] came out at 8840 nM; in test [2], 6920 nM; at Mu-type opioid receptor [3], 360 nM.

`C[C@@H]1[C@H]2c3cc(Nc4ccccc4)ccc3C[C@@H](c3ccc(Nc4ccccc4)cc32)N1C`: the IC50 in test [1] was determined as 530 nM; in test [2], 3600 nM; against Mu-type opioid receptor [3] it was 56 nM.

In the case of `C[C@@H]1[C@H]2c3cc(N4CCN(C)CC4)ccc3C[C@@H](c3ccc(N4CCN(C)CC4)cc32)N1C`, the IC50 worked out at 2500 nM in test [1], 3200 nM in test [2] and 53 nM on Mu-type opioid receptor [3].

With `Oc1ccc2c(c1)[C@H]1c3cc(O)ccc3[C@H](C2)N2CCC[C@@H]12`, the IC50 in test [1] stood at 3800 nM; in test [2], 7200 nM; at Mu-type opioid receptor [3], 130 nM.

Regarding `c1ccc2c(c1)C[C@H]1c3ccccc3[C@H]2[C@@H]2CCCN12`, the results for the IC50 (in test [1]; in test [2]; against Mu-type opioid receptor [3]) were above 7800 nM, 6100 nM and 59 nM, respectively.

`Fc1ccc2c(c1)[C@H]1c3cc(F)ccc3[C@H](C2)N2CCC[C@@H]12`: the IC50 in test [1] is above 10000 nM; in test [2], above 6400 nM; at Mu-type opioid receptor [3], 103 nM.

Regarding `COc1ccc2c(c1)[C@H]1c3cc(OC)ccc3[C@H](C2)N(C)[C@@H]1C`, the IC50 in test [1] is above 10000 nM; in test [2], above 10000 nM; at Mu-type opioid receptor [3], 420 nM. Moreover, the NA entry in test [5] was “inactive”.

With `C[C@@H]1[C@H]2c3cc(O)ccc3C[C@@H](c3ccc(O)cc32)N1CC1CC1`, the IC50 turned out to be 460 nM in test [1], 204 nM in test [2] and 6.4 nM against Mu-type opioid receptor [3].

As to `C[C@@H]1[C@H]2c3ccccc3C[C@@H](c3ccccc32)N1CC1CC1`, the results for the IC50 (in test [1]; in test [2]; on Mu-type opioid receptor [3]) were above 10000 nM, above 10000 nM and 1080 nM, respectively.

For `C[C@@H]1[C@H]2c3cc(N4CCOCC4)ccc3C[C@@H](c3ccc(N4CCOCC4)cc32)N1C`, the 50% inhibitory concentration (IC50) in test [1] was 7500 nM; in test [2], above 10000 nM; on Mu-type opioid receptor [3], 690 nM.

On to `c1ccc2c(c1)C[C@@H]1c3ccccc3[C@H]2[C@@H]2CCCCN12`, for which the IC50 in test [1] was above 10000 nM; in test [2], 7400 nM; against Mu-type opioid receptor [3] it was 390 nM.

For `CC(=O)Oc1ccc2c(c1)[C@H]1c3cc(OC(C)=O)ccc3[C@H](C2)N2CCC[C@@H]12`, the values for the IC50 (in test [1]; in test [2]; at Mu-type opioid receptor [3]) were 2900 nM, above 6000 nM and 220 nM, respectively.

Regarding `COc1cc2c(cc1OC)[C@@H]1c3cc(OC)c(OC)cc3[C@@H](C2)N(C)[C@H]1C`, the results for the concentration for half-maximal inhibition (IC50) in test [1] and in test [2] were above 5700 nM and above 10000 nM, respectively. In test [5], the NA result is “inactive”.

Turning to `CC(=O)N1[C@H](C)[C@H]2c3ccccc3C[C@H]1c1ccccc12`, the IC50 is above 10000 nM in test [1], above 10000 nM in test [2] and above 9500 nM on Mu-type opioid receptor [3].

With `C[C@H]1[C@H]2c3ccccc3C[C@H](c3ccccc32)N1C`, the half-maximal inhibitory concentration (IC50) in test [1] is above 10000 nM; in test [2] it was above 10000 nM; on Mu-type opioid receptor [3], 611 nM.

On to `COc1cc2c(cc1OC)[C@H]1c3cc(OC)c(OC)cc3[C@H](C2)N(C)[C@@H]1C`, for which the concentration for half-maximal inhibition (IC50) (in test [1]; in test [2]; against Mu-type opioid receptor [3]) was above 10000 nM each time. Moreover, in test [5], the NA result is “inactive”.
